According to ChEMBL document CHEMBL1629415, “Biological evaluation of donor-acceptor aminonaphthoquinones as antitumor agents” (Eur J Med Chem, 2010):
In brackets after ≈: the same amount, converted by molar mass. Activity calls are given as the source filed them. No cut-off for these calls is given here.

Legend:
[1] = test system: MCF7; test: Cytotoxicity against human MCF7 cells after 48 hrs by MTT assay; type: functional, cell-based; conditions: MCF7, 48 h
Outline: (§1)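 T24, DU145 and MCF7 grown in high-glucose DMEM with 10% fetal calf serum and penicillin/streptomycin. BALB/3T3 mouse fibroblasts grown in the same medium with 10% newborn calf serum. Cells seeded at 10 000/well for 24 h, then exposed 48 h at 37 C. MTT 0.5 mg/mL for 2 h, formazan dissolved in DMSO, read at 550 nm. EC50 is the concentration that lowers MTT reduction by 50% versus untreated control.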

[2] = Lipophilicity, log P of the compound; type: physicochemical; conditions: octanol/water
[3] = test system: T-24; test: Cytotoxicity against human T24 cells after 48 hrs by MTT assay; type: functional, cell-based; conditions: T-24, 48 h; outline: as §1
[4] = test system: DU-145; test: Cytotoxicity against human DU145 cells after 48 hrs by MTT assay; type: functional, cell-based; conditions: DU-145, 48 h; outline: as §1
[5] = test system: BALB/3T3; test: Cytotoxicity against mouse BALB/3T3 cells after 48 hrs by MTT assay; type: cell-based; conditions: BALB/3T3, 48 h; outline: as §1
[6] = test system: T-24; test: Induction of apoptosis in human T24 cells assessed as increase of caspase-3-mediated DEVDase activity at 5 ug/ml after 4 hrs; type: functional; conditions: in the assay text read “5 uM” for “5 ug/ml”
Outline: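 Positive-control arm: T24 cells exposed to sanguinarine for 4 h. Lysate supernatant then assayed for DEVD-AFC cleavage kinetically at room temperature (ex 380/em 500 nm), expressed as U/mg protein.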

[7] = test system: T-24; test: Anticancer activity against human T24 cells assessed as decreased in intracellular ATP level after 6 hrs by ATPlite assay; type: functional, cell-based
Outline: (§2)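 T24 cells in high-glucose DMEM with 10% FCS were exposed 6 h at 37 C to compound over a 1–100 range, alongside untreated controls. Intracellular ATP was measured by ATPlite luminescence kit. Groups were compared by one-way ANOVA with Bonferroni test.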

[8] = test system: T-24; test: Induction of apoptosis in human T24 cells assessed as increase of caspase-3-mediated DEVDase activity at 1 ug/ml after 24 hrs; type: functional
Outline: (§3)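 T24 cells exposed 6 or 24 h at 37 C, washed twice in PBS, lysed and centrifuged. Supernatant incubated with DEVD-AFC substrate, cleavage followed kinetically at room temperature (ex 380 nm, em 500 nm). Activity given as U/mg protein, protein by Lowry method with BSA standard.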

[9] = test system: T-24; test: Anticancer activity against human T24 cells assessed as inhibition of cell proliferation at 10 ug/ml after 10 days using crystal violet staining by clonogenic assay; type: functional
Outline: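 T24 cells (500) seeded at single-cell density and left to adhere overnight. Compound exposure 24 h, then washed with warm PBS and regrown 10 days in fresh medium. Colonies stained with crystal violet to score clonogenic survival.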

[10] = test system: T-24; test: Anticancer activity against human T24 cells assessed as decreased in intracellular ATP level at 100 ug/ml after 6 hrs by ATPlite assay; type: functional, cell-based; outline: as §2
[11] = test system: T-24; test: Induction of apoptosis in human T24 cells assessed as increase of caspase-3-mediated DEVDase activity at 1 ug/ml after 6 hrs; type: functional; outline: as §3
[12] = test system: T-24; test: Induction of apoptosis in human T24 cells assessed as increase of caspase-3-mediated DEVDase activity at 100 ug/ml after 6 hrs; type: functional; outline: as §3
[13] = test system: T-24; test: Induction of apoptosis in human T24 cells assessed as increase of caspase-3-mediated DEVDase activity at 10 ug/ml after 24 hrs; type: functional; outline: as §3
[14] = test system: T-24; test: Induction of apoptosis in human T24 cells assessed as increase of caspase-3-mediated DEVDase activity at 100 ug/ml after 24 hrs; type: functional; outline: as §3
[15] = test system: T-24; test: Induction of apoptosis in human T24 cells assessed as increase of caspase-3-mediated DEVDase activity at 10 ug/ml after 6 hrs; type: functional; outline: as §3

logP [2]	logP ([2]; read-out: logP)	Structure (SMILES)	EC50 [1]	EC50 [3]	EC50 [4]	EC50 [5]	Activity [6]	Activity [7]	Activity [8]	inhibition at 10 µg/mL ([9]; T-24, 240 h)	Activity [10]	Activity [11]	Activity [12]	Activity [13]	Activity [14]	Activity [15]	Activity [9]
1.59		O=C1C(Cl)=C(Nc2ccccc2)C(=O)c2ccccc21	6.3 µg/mL (≈ 22.2 µM)	14.8 µg/mL (≈ 52.2 µM)	66.8 µg/mL (≈ 235 µM)	9.1 µg/mL (≈ 32.1 µM)											
	2.34	CN(C1=CC(=O)c2ccccc2C1=O)c1ccccc1	7.8 µg/mL (≈ 29.6 µM)	8.4 µg/mL (≈ 31.9 µM)	20.9 µg/mL (≈ 79.4 µM)	43.3 µg/mL (≈ 164 µM)											
	2.38	CN(C1=C(Cl)C(=O)c2ccccc2C1=O)c1ccccc1	1.2 µg/mL (≈ 4.03 µM)	6 µg/mL (≈ 20.2 µM)	6.7 µg/mL (≈ 22.5 µM)	0.8 µg/mL (≈ 2.69 µM)											
	2.08	Cc1ccccc1NC1=C(Cl)C(=O)c2ccccc2C1=O	4.9 µg/mL (≈ 16.5 µM)	9.3 µg/mL (≈ 31.2 µM)	25.8 µg/mL (≈ 86.7 µM)	3.2 µg/mL (≈ 10.7 µM)											
	1.55	O=C1C=C(Nc2ccccc2)C(=O)c2ccccc21	2.6 µg/mL (≈ 10.4 µM)	1.2 µg/mL (≈ 4.81 µM)	4 µg/mL (≈ 16 µM)	0.2 µg/mL (≈ 0.802 µM)											
	1.46	COc1ccc(NC2=C(Cl)C(=O)c3ccccc3C2=O)cc1	> 1000 µg/mL	438 µg/mL (≈ 1390 µM)	> 1000 µg/mL	13.7 µg/mL (≈ 43.7 µM)											

Second part, the compound before the results:

Structure (SMILES)	logP [2]	logP ([2]; read-out: logP)	EC50 [1]	EC50 [3]	EC50 [4]	EC50 [5]	Activity [6]	Activity [7]	Activity [8]	inhibition at 10 µg/mL ([9]; T-24, 240 h)	Activity [10]	Activity [11]	Activity [12]	Activity [13]	Activity [14]	Activity [15]	Activity [9]
Cc1ccccc1NC1=CC(=O)c2ccccc2C1=O		2.04	0.8 µg/mL (≈ 3.04 µM)	7.7 µg/mL (≈ 29.2 µM)	7.7 µg/mL (≈ 29.2 µM)	6.2 µg/mL (≈ 23.5 µM)											
O=C1C(Cl)=C(Nc2ccc(O)cc2)C(=O)c2ccccc21		1.2	2.8 µg/mL (≈ 9.34 µM)	0.6 µg/mL (≈ 2 µM)	1.9 µg/mL (≈ 6.34 µM)	0.6 µg/mL (≈ 2 µM)											
C[n+]1cc2c3c(ccc2c2ccc4cc5c(cc4c21)OCO5)OCO3 [SANGUINARIUM]							639.2 U/mg										
COc1ccc(NC2=CC(=O)c3ccccc3C2=O)cc1		1.43	3.7 µg/mL (≈ 13.2 µM)	8.1 µg/mL (≈ 29 µM)	7.6 µg/mL (≈ 27.2 µM)	35.7 µg/mL (≈ 128 µM)		Dose-dependent effect	5 U/mg	75%	Active	5.9 U/mg	3.4 U/mg	4.5 U/mg	3.4 U/mg	5 U/mg	
O=C1C=C(Nc2ccc(O)cc2)C(=O)c2ccccc21		1.16	0.8 µg/mL (≈ 3.02 µM)	2.3 µg/mL (≈ 8.67 µM)	0.9 µg/mL (≈ 3.39 µM)	6 µg/mL (≈ 22.6 µM)		Dose-dependent effect	5.1 U/mg		Active	6 U/mg	3 U/mg	4.9 U/mg	4 U/mg	2.7 U/mg	Active
COc1ccc(OC)c(NC2=CC(=O)c3ccccc3C2=O)c1		1.3	1.2 µg/mL (≈ 3.88 µM)	10.9 µg/mL (≈ 35.2 µM)	35.2 µg/mL (≈ 114 µM)	11.5 µg/mL (≈ 37.2 µM)											
COc1ccc(OC)c(NC2=C(Cl)C(=O)c3ccccc3C2=O)c1		1.34	4.6 µg/mL (≈ 13.4 µM)	2.4 µg/mL (≈ 6.98 µM)	6 µg/mL (≈ 17.5 µM)	0.7 µg/mL (≈ 2.04 µM)											
